How the values were obtained:
[1] = biological target: T1, Fatty-acid amide hydrolase 1 (Rattus norvegicus, UniProt P97612); assay: Inhibition of rat FAAH expressed in Escherichia coli
T1 sequence (P97612 whole entry): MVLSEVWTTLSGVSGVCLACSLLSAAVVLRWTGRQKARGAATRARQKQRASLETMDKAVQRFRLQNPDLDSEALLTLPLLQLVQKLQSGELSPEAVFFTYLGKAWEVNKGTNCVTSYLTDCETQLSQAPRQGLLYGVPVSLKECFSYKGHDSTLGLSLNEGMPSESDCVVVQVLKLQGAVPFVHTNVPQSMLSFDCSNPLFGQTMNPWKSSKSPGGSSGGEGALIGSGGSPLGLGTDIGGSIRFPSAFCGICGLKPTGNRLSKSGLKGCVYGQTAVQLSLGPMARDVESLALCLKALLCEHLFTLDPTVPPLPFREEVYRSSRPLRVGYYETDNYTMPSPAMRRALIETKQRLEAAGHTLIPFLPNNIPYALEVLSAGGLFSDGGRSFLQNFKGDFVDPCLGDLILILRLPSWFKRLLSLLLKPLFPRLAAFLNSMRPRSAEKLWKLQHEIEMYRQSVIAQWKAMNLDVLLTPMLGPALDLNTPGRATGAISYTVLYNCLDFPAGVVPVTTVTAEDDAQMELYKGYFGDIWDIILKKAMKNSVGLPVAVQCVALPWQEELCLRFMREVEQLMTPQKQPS

[2] = biological target: T1, Fatty-acid amide hydrolase 1; assay: Inhibition of rat FAAH expressed in Escherichia coli at pH 9.0
[3] = Selectivity ratio of IC50 for TGH over IC50 for rat FAAH expressed in Escherichia coli
[4] = biological target: T2, Neutral cholesterol ester hydrolase 1 (Homo sapiens, UniProt Q6PIU2); assay: Inhibition of KIAA1363 hydrolase
T2 sequence (Q6PIU2 whole entry): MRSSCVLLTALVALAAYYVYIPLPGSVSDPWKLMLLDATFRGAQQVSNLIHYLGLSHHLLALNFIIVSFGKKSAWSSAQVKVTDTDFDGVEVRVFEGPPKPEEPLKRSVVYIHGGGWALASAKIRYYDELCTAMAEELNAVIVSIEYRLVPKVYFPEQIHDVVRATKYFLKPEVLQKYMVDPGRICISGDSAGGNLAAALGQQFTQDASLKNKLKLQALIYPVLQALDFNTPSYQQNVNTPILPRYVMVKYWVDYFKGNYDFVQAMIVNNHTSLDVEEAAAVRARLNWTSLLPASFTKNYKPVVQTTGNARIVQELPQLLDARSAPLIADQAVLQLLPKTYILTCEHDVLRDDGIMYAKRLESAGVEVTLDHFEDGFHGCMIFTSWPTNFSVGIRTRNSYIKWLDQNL

Liver carboxylesterase 1 = biological target: T3, Liver carboxylesterase 1 (Homo sapiens, UniProt P23141); assay: Inhibition of TGH
T3 sequence (P23141 whole entry): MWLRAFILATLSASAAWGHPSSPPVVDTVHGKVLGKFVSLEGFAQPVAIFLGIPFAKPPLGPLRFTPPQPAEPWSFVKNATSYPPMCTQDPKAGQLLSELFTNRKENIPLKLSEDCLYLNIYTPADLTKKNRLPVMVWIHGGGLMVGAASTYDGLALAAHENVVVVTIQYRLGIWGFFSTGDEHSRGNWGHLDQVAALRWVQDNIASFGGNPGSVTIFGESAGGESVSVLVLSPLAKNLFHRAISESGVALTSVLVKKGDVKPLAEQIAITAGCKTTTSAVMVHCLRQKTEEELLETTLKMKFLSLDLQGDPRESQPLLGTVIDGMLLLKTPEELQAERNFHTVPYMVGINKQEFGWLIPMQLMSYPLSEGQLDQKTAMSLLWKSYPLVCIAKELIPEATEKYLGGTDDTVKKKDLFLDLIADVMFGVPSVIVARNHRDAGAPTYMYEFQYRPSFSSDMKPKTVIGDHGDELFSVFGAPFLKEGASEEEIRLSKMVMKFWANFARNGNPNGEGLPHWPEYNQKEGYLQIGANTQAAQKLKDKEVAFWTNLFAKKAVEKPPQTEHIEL
Procedure, shortened: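 Measured in a proteome-wide selectivity screen that globally profiles mammalian serine hydrolases, with TGH among the enzymes detected. Values are reported as IC50 from this screen rather than as Ki from substrate hydrolysis assays.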

Compound | IC50 [1] [nM] | Ki [2] [nM] | Ratio IC50 [3] | IC50 [4] [nM] | IC50 (Liver carboxylesterase 1) [nM]
COC(=O)c1nc(C(=O)CCCCCCc2ccccc2)no1 | 10 | 7 | 20 | > 100000 | 200
O=C(CCCCCCc1ccccc1)c1nnn[nH]1 | 600 | > 1000 | 0.13 | 60000 | 80

— ChEMBL document CHEMBL1155875, “Optimization of the central heterocycle of alpha-ketoheterocycle inhibitors of fatty acid amide hydrolase” (J Med Chem, 2008)
